Assay results as given in publication PMC3817326 (British Journal of Cancer, 2013).
Values belong to the compound of their own block, whether it stands above or below them.

Tests used:
[1] = Transwell permeability assay across caco-2 monolayers; format: in vitro ADME, human; details: human, Caco-2
In short: (§1)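 Caco-2 monolayers in transwells were used to measure apical-to-basal absorption (PappA–B) and basal-to-apical secretion (PappB–A). Efflux ratio was calculated as PappB–A/PappA–B. Runs were made with or without ABC transporter inhibitors (FTC for ABCG2, verapamil for ABCB1), with vinblastine as an ABCB1 reference substrate.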

[2] = Metabolic stability in mouse S9 fractions; format: in vitro ADME; details: 60 min incubation with NADPH and mouse S9 fractions
Ki-67 = details: after 5 days of treatment; ref Li et al, 2012; cited from earlier work
[3] = test system: A2780^AD cells, overexpressing ABCB1; assay: Growth inhibition in doxorubicin-resistant A2780AD cells vs parental A2780; format: cell-based
caco-2 monolayers = assay: Transwell permeability assay across caco-2 monolayers; format: in vitro ADME, human; details: compounds tested at 10 μM
In short: as §1

[4] = test system: caspase 3/7 activity in HCT-116 cells; assay: Caspase 3/7 assay; format: cell-based, human; details: 24 h
In short: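 Treated cells were transferred to opaque plates and incubated 1 h with a luminogenic caspase 3/7 reagent. Luminescence on a microplate counter gave caspase 3/7 activity, normalised to protein content.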

efflux ratio at 10 μM [1]: 8
SMILES: CC[C@]1(O)C[C@@H]2CN(CCc3c([nH]c4ccccc34)[C@@](C(=O)OC)(c3cc4c(cc3OC)N(C)[C@H]3[C@@](O)(C(=O)OC)[C@H](OC(C)=O)[C@]5(CC)C=CCN6CC[C@]43[C@@H]65)C2)C1 [vinblastine]

Parent compound remaining [2]: < 10%
SMILES: CC[C@H](CO)Nc1nc(NCc2ccccc2)c2ncn(C(C)C)c2n1 [roscovitine]

SMILES: CO[C@H]1C[C@@H]2CC[C@@H](C)[C@@](O)(O2)C(=O)C(=O)N2CCCC[C@H]2C(=O)O[C@H]([C@H](C)C[C@@H]2CC[C@@H](OCCO)[C@H](OC)C2)CC(=O)[C@H](C)/C=C(\C)[C@@H](O)[C@@H](OC)C(=O)[C@H](C)C[C@H](C)/C=C/C=C/C=C/1C [everolimus]
Decrease in Ki-67 (Ki-67): 1.6 fold

Permeability PappA–B across caco-2 cells (caco-2 monolayers): poorly absorbed
SMILES: CC(C)c1cnn2c(NCc3ccccc3)cc(NCCCCCCN)nc12 [BS-181]
Potency in A2780^AD cells compared with parental A2780 [3]: equipotent
Caspase 3/7 activity [4]: only at the highest concentration tested
